# Activity calls are given as the source filed them. The rule behind the calls is not given here.
# What was measured:
# Glucocorticoid receptor [1] = target: T1, Glucocorticoid receptor (Homo sapiens, UniProt P04150); assay: Agonist activity at glucocorticoid receptor in HFF assessed as inhibition of IL1-induced IL-6 production after 18 to 24 hrs; assay type: functional
# T1 sequence (P04150 whole entry): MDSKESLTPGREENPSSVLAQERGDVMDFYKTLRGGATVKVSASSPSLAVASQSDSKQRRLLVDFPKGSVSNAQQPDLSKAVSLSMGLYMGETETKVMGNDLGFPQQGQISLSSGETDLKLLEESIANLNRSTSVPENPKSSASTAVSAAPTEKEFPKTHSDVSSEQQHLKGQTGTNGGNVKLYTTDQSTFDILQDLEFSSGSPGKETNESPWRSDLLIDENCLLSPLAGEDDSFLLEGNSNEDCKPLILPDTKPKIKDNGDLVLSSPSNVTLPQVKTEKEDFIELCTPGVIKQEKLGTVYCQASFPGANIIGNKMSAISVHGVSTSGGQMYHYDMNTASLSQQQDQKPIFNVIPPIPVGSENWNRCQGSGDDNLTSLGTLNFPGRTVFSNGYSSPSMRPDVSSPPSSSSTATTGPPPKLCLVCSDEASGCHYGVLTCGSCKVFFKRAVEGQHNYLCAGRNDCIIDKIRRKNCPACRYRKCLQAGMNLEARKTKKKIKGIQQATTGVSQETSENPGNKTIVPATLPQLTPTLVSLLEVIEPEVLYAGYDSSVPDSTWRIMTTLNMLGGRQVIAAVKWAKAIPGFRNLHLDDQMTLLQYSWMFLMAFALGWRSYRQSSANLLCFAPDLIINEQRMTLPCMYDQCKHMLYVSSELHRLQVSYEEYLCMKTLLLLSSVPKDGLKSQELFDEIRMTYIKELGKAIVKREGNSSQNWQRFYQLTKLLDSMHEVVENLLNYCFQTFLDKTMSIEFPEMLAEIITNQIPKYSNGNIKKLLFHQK
# [2] = target: T2, Mineralocorticoid receptor (Homo sapiens, UniProt P08235); assay: Displacement of tetramethylrhodamine-labeled Dexamethasone from human recombinant mineralocorticoid receptor expressed in baculovirus infected insect cells by fluorescence polarization assay
# T2 sequence (P08235 whole entry): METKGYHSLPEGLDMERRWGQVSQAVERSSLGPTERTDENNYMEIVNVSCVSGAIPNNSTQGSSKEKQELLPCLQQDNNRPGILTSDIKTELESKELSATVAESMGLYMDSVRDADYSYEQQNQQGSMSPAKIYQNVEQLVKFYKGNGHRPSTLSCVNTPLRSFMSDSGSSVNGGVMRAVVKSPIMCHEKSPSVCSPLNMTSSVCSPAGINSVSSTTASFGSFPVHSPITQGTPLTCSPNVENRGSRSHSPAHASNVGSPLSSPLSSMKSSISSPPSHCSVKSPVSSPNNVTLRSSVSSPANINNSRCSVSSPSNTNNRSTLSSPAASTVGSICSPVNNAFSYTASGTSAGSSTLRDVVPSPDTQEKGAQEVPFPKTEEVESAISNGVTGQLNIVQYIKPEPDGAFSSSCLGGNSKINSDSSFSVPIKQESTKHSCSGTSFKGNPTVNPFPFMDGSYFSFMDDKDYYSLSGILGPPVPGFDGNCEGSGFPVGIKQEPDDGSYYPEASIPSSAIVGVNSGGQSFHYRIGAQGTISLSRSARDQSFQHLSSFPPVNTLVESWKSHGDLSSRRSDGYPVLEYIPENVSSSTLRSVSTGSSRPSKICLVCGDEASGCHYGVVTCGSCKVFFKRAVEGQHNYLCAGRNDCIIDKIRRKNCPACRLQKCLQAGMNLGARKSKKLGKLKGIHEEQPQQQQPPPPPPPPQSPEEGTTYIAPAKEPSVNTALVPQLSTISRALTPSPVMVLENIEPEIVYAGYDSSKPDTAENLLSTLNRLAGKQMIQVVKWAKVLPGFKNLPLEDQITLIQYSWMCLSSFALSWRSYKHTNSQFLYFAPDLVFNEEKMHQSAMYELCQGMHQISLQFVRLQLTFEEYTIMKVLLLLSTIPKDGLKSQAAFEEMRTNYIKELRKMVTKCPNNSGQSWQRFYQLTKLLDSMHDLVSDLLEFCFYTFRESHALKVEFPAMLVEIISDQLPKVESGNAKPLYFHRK
# Procedure, shortened: (§1)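 Fluorescence polarization competition assays with recombinant human receptors in lysates of baculovirus-infected insect cells. Reactions contained 1% DMSO and ran 1 h at room temperature.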
# Glucocorticoid receptor [3] = target: T1, Glucocorticoid receptor; assay: Displacement of tetramethylrhodamine-labeled Dexamethasone from human recombinant glucocorticoid receptor expressed in baculovirus infected insect cells by fluorescence polarization assay
# Progesterone receptor = target: T3, Progesterone receptor (Homo sapiens, UniProt P06401); assay: Displacement of tetramethylrhodamine-labeled RU-486 from human recombinant progesterone receptor expressed in baculovirus infected insect cells by fluorescence polarization assay; procedure, shortened: as §1
# T3 sequence (P06401 whole entry): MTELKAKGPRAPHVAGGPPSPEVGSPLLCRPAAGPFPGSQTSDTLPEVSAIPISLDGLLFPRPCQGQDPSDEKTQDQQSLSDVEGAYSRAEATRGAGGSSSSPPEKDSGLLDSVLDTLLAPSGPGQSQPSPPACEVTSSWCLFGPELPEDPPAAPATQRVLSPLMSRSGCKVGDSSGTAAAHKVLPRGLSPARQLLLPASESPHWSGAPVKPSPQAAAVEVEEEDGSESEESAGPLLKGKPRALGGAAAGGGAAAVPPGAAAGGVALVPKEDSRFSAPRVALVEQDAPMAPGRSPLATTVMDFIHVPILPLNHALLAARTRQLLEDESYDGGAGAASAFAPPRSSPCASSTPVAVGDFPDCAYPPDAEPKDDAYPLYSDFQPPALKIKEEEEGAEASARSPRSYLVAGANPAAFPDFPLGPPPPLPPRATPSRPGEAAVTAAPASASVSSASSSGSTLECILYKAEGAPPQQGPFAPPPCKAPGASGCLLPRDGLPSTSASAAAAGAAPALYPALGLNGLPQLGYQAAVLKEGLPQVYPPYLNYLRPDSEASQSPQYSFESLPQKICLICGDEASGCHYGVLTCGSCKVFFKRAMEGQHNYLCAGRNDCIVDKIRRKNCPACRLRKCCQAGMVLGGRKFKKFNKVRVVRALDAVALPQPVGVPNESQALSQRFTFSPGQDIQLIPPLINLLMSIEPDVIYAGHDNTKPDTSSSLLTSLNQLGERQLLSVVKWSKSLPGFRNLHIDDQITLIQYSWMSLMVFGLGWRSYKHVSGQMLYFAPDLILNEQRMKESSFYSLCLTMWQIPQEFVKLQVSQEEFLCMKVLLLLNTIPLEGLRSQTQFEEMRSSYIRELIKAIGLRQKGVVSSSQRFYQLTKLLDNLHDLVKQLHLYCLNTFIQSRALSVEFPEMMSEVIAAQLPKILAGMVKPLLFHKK
# Glucocorticoid receptor [4] = target: T1, Glucocorticoid receptor; assay: Transactivation activity of glucocorticoid receptor in HFF assessed as induction of aromatase activity by measuring beta-estradiol activity after 18 to 24 hrs by ELISA
# [5] = target: T4, Glucocorticoid receptor (Homo sapiens) (UniProt P04150); assay: Agonist activity at glucocorticoid receptor in HFF assessed as inhibition of IL1-induced IL-6 production after 18 to 24 hrs relative to Dexamethasone; assay type: functional
# T4 sequence (whole entry): T1 sequence (P04150 whole entry)
# Procedure, shortened: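 Human foreskin fibroblasts stimulated with IL-1 (1 ng/mL) in the presence of test compound, incubated at 37 °C for 18–24 h. IL-6 in the culture medium was quantified by electrochemiluminescence, DELFIA or ELISA. IC50 and % maximal efficacy were reported.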
# Homo sapiens [6] = species on record: Homo sapiens; assay: Selectivity ratio of IC50 for human recombinant glucocorticoid receptor to IC50 for human recombinant mineralocorticoid receptor
# Homo sapiens [7] = species on record: Homo sapiens; assay: Selectivity ratio of IC50 for human recombinant glucocorticoid receptor to IC50 for human recombinant progesterone receptor
# [8] = target: T4, Glucocorticoid receptor (Homo sapiens); assay: Transactivation activity of glucocorticoid receptor in HFF assessed as induction of aromatase activity by measuring beta-estradiol activity after 18 to 24 hrs by ELISA relative to Dexamethasone
# Mus musculus [9] = assay: Antiinflammatory activity in mouse plasma assessed as inhibition of LPS-induced TNFalpha production at 10 mg/kg, po administered 1 hr before LPS challenge measured after 1 hr; assay type: functional
# Procedure, shortened: (§2)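 Mice received compound orally in Cremophor RH 1 h before LPS challenge. Plasma TNF-α was measured 1 h after challenge. n = 8 per group; doses were 3 and 10 mg/kg.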
# Mus musculus [10] = assay: Antiinflammatory activity in po dosed mouse plasma assessed as inhibition of LPS-induced TNFalpha production administered 1 hr before LPS challenge measured after 1 hr; assay type: functional; procedure, shortened: as §2
# [11] = target: T4, Glucocorticoid receptor (Homo sapiens); assay: Agonist activity at glucocorticoid receptor in human HeLa cells transfected with luciferase gene linked to MMTV promoter assessed as luciferase transactivation activity relative to Dexamethasone; assay type: functional, cell-based
# Procedure, shortened: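 HeLa cells stably carrying an MMTV-luciferase construct were exposed to compound for 6 h at 37 °C, 5% CO2. Cells were then lysed and luminescence read with a Steady-Glo reagent. EC50 and % maximal efficacy were reported.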
# Glucocorticoid receptor [12] = target: T1, Glucocorticoid receptor; assay: Agonist activity at glucocorticoid receptor in human HeLa cells transfected with luciferase gene linked to MMTV promoter assessed as luciferase transactivation activity; assay type: functional, cell-based
# Mus musculus [13] = assay: Antiinflammatory activity in mouse plasma assessed as inhibition of LPS-induced TNFalpha production at 3 mg/kg, po administered 1 hr before LPS challenge measured after 1 hr; assay type: functional; procedure, shortened: as §2
SMILES,IC50 (Glucocorticoid receptor [1]),IC50 [2],IC50 (Glucocorticoid receptor [3]),IC50 (Progesterone receptor),EC50 (Glucocorticoid receptor [4]; read-out: EC50),Efficacy [5],Ratio IC50 (Homo sapiens [6]),Ratio IC50 (Homo sapiens [7]),Efficacy [8],Efficacy [11],EC50 (Glucocorticoid receptor [12]),EC50 (Glucocorticoid receptor [4]),inhibition in vivo at 10 mg/kg (Mus musculus [9]),ED50 (Mus musculus [10]),inhibition in vivo at 3 mg/kg (Mus musculus [13]),inhibition (Mus musculus [13])
CC(C)(C[C@@](O)(Cc1cc2ccccc2[nH]1)C(F)(F)F)c1cc(Br)cc2c1OCC2,–,–,–,–,–,–,–,–,–,–,–,–,61%,< 10 mg/kg,–,–
CC(C)(CC(O)(Cc1cc2ccccc2[nH]1)C(F)(F)F)c1cc(C#N)cc2c1OCC2 (racemic),0.104 µM,0.405 µM,0.015 µM,0.71 µM,0.356 µM,65%,–,50,55%,–,–,–,–,–,–,–
CCc1cccc2[nH]c(CC(O)(CC(C)(C)c3cc(F)ccc3OC)C(F)(F)F)cc12 (racemic),0.088 µM,0.79 µM,0.028 µM,1 µM,–,90%,–,30,49%,–,–,Not Active,–,–,–,–
CC(C)(CC(O)(Cc1cc2ccccc2[nH]1)C(F)(F)F)c1cc(S(C)(=O)=O)cc2c1OCC2 (racemic),0.1 µM,0.61 µM,0.006 µM,> 2 µM,–,84%,100,> 300,–,20%,> 2 µM,–,–,–,–,–
CC(C)(CC(O)(Cc1cc2cc(C#N)ccc2[nH]1)C(F)(F)F)c1cc(S(C)(=O)=O)cc2c1OCC2 (racemic),0.049 µM,1.45 µM,0.005 µM,> 2 µM,0.08 µM,85%,–,–,63%,4%,> 2 µM,–,77%,< 10 mg/kg,–,inactive

# The remaining compounds from weak to strong by IC50 (Glucocorticoid receptor [1]), led by results:
IC50 (Glucocorticoid receptor [1]),IC50 [2],IC50 (Glucocorticoid receptor [3]),IC50 (Progesterone receptor),EC50 (Glucocorticoid receptor [4]; read-out: EC50),Efficacy [5],Ratio IC50 (Homo sapiens [6]),Ratio IC50 (Homo sapiens [7]),Efficacy [8],Efficacy [11],EC50 (Glucocorticoid receptor [12]),EC50 (Glucocorticoid receptor [4]),SMILES,inhibition in vivo at 10 mg/kg (Mus musculus [9]),ED50 (Mus musculus [10]),inhibition in vivo at 3 mg/kg (Mus musculus [13]),inhibition (Mus musculus [13])
0.039 µM,0.43 µM,0.005 µM,> 2 µM,0.125 µM,89%,–,–,98%,10%,> 2 µM,–,CC(C)(CC(O)(Cc1cc2ccc(C#N)cc2[nH]1)C(F)(F)F)c1cc(S(C)(=O)=O)cc2c1OCC2 (racemic),66%,< 10 mg/kg,66%,–
0.014 µM,0.435 µM,0.014 µM,0.395 µM,0.113 µM,91%,30,30,98%,–,–,–,COc1ccc(F)cc1C(C)(C)CC(O)(Cc1cc2ccc(C#N)cc2[nH]1)C(F)(F)F (racemic),–,–,–,–
0.011 µM,0.415 µM,0.008 µM,0.815 µM,0.028 µM,89%,50,100,81%,–,–,–,COc1ccc(F)cc1C(C)(C)CC(O)(Cc1cc2cc(C#N)ccc2[nH]1)C(F)(F)F (racemic),–,–,–,–
0.008 µM,0.225 µM,0.005 µM,0.44 µM,0.021 µM,91%,–,90,91%,–,–,–,COc1ccc(F)cc1C(C)(C)CC(O)(Cc1cc2c(C#N)cccc2[nH]1)C(F)(F)F (racemic),–,–,–,–
0.003 µM,0.045 µM,0.001 µM,0.155 µM,0.006 µM,90%,–,–,71%,10%,0.036 µM,–,COc1ccc(F)cc1C(C)(C)C[C@@](O)(Cc1cc2cc(C#N)ccc2[nH]1)C(F)(F)F,–,–,–,–

# — ChEMBL document CHEMBL1909618, “Non-steroidal dissociated glucocorticoid agonists: indoles as A-ring mimetics and function-regulating pharmacophores” (Bioorg Med Chem Lett, 2011)
